The record followed here is ChEMBL document CHEMBL5038583, “Highly Potent and Selective Butyrylcholinesterase Inhibitors for Cognitive Improvement and Neuroprotection” (J Med Chem, 2021).

The target in data set [1] is Cholinesterase (Homo sapiens, UniProt P06276). Nature of the data set: Inhibition of human serum BChE using butyrylthiocholine iodide as substrate preincubated for 20 mins followed by substrate addition and measured after 2 mins by DTNB-reagent based Ellman's method. In outline:
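hBChE at 0.015 units/mL with DTNB in phosphate buffer pH 8.0, preincubated 20 min at room temperature with at least six concentrations (10⁻⁴−10⁻⁹). Butyrylthiocholine iodide (0.075 M solution) added; A412 read after 2 min at 25 °C. IC50 from % activity vs log concentration; triplicates in at least three runs.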

The target in data set [2] is Cholinesterase (Equus caballus, UniProt P81908). Nature of the data set: Inhibition of equine serum BChE using butyrylthiocholine iodide as substrate preincubated for 5 mins followed by substrate addition and measured after 2 mins by DTNB-reagent based Ellman's method.
Data set [3] deals with Cholinesterase (Equus caballus) (UniProt P81908). Description: Inhibition of equine serum BChE at 10 uM using butyrylthiocholine iodide as substrate preincubated for 5 mins followed by substrate addition and measured after 2 mins by DTNB-reagent based Ellman's method relative to control. The following applies: time 7.0 min. The essentials: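 Ellman method with equine BChE at 2.5 units/mL in pH 8.0 phosphate buffer with DTNB. Preincubation 5 min at room temperature, then butyrylthiocholine iodide (0.075 M solution) added; absorbance at 412 nm after 2 min. Ethanol sample gives 100% activity. Triplicates, at least three runs.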

Data set [4] in a line: Toxicity in ICR mouse assessed as increase in body weight administered for 14 days and measured daily. To be noted: in vivo, 15 mg/kg, 336 h.

Cholinesterase (Homo sapiens, UniProt P06276), sequence (P06276 whole entry): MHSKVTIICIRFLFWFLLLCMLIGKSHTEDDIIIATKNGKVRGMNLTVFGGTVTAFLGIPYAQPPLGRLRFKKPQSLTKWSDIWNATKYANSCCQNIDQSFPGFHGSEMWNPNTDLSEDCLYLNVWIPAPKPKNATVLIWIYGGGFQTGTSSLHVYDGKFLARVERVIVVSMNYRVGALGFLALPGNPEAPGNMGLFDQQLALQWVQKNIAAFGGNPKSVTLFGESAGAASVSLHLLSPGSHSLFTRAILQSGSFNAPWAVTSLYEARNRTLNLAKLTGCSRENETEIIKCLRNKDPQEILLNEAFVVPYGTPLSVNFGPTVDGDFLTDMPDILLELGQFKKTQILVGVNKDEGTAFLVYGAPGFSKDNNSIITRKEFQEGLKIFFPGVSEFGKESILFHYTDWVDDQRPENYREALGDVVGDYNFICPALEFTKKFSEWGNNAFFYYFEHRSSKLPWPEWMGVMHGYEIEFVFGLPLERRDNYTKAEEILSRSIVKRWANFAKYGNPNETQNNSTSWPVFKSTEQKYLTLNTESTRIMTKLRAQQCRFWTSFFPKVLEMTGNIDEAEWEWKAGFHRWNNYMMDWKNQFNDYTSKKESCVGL
Cholinesterase (Equus caballus), sequence (P81908 whole entry): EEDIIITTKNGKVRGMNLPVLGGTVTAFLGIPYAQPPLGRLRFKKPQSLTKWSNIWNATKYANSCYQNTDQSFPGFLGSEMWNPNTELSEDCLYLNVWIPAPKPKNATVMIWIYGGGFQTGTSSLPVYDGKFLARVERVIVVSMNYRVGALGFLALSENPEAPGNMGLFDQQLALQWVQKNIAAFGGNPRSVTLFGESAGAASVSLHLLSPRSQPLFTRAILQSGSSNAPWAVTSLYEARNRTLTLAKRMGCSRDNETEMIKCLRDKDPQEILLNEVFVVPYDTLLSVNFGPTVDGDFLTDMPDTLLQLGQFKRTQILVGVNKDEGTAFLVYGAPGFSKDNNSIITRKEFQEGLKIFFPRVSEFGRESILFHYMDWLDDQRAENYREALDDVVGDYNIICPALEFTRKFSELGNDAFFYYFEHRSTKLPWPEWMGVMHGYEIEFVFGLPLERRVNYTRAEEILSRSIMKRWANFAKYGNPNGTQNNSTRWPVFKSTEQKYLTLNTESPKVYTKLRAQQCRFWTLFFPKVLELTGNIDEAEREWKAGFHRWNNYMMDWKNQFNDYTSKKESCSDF
Cholinesterase (Equus caballus, UniProt P81908), sequence (P81908 whole entry): as above

One may read the IC50 as the concentration needed to halve the response being measured. A lower IC50 goes with inhibition by little substance. Take `COC(=O)c1cccc(NC(=O)Cn2c(-c3nonc3N)nc3ccccc32)c1`: the values for the IC50 on Cholinesterase [1] and against Cholinesterase [2] were 0.18 µM and 0.027 µM, respectively.

For the molecule `COc1cccc(NC(=O)Cn2c(-c3nonc3N)nc3ccccc32)c1`, the 50% inhibitory concentration (IC50) on Cholinesterase [2] stood at 1.71 µM.

In general, inhibition refers to the percentage by which the read-out fell short of the control. As for `O=C(Cn1c(-c2ccccc2)nc2ccccc21)Nc1ccc2ncccc2c1`, the inhibition in data set [3] was < 50%.

Consider `COc1ccc(NC(=O)Cn2c(-c3nonc3N)nc3ccccc32)cc1`, for which the inhibition in data set [3] was < 50%.

For the molecule `Nc1nonc1-c1nc2ccccc2n1CC(=O)Nc1ccccc1`, at Cholinesterase [2], the IC50 worked out at 2.96 µM.

Take `Nc1nonc1-c1nc2ccccc2n1CC(=O)Nc1ccc([N+](=O)[O-])cc1`: the results for the IC50 against Cholinesterase [1] and against Cholinesterase [2] were 0.08 µM and 0.03 µM, respectively.

As for `Nc1nonc1-c1nc2ccccc2n1CC(=O)Nc1cccc(Cl)c1`, the values for the IC50 at Cholinesterase [1] and against Cholinesterase [2] were 0.128 µM and 0.033 µM, respectively.

Regarding `O=C(Cn1c(-c2ccccc2[N+](=O)[O-])nc2ccccc21)Nc1ccc2ncccc2c1`, the inhibition in data set [3] was < 50%.

Consider `Cc1ccc(NC(=O)Cn2c(-c3nonc3N)nc3ccccc32)cc1`, for which the midpoint of inhibition on Cholinesterase [2], the IC50, lay at 10.3 µM.

On to `COc1cc(NC(=O)Cn2c(-c3nonc3N)nc3ccccc32)cc(OC)c1OC`, for which the midpoint of inhibition against Cholinesterase [2], the IC50, lay at 6.64 µM.

On Cholinesterase [2], `CC(=O)c1cccc(NC(=O)Cn2c(-c3nonc3N)nc3ccccc32)c1` had an IC50 of 0.191 µM.

With `Nc1nonc1-c1nc2ccccc2n1CCCCC(=O)Nc1ccc2ncccc2c1`, the inhibition in data set [3] is < 50%.

In the case of `Nc1nonc1-c1nc2ccccc2n1CC(=O)Nc1ccc2ncccc2c1`, the IC50 at Cholinesterase [2] came out at 0.705 µM.

`Nc1ccc(NC(=O)Cn2c(-c3nonc3N)nc3ccccc32)cc1`: the inhibition in data set [3] is < 50%.

On to `COc1cc2c(cc1OC)C(=O)C(CC1CCN(Cc3ccccc3)CC1)C2` (stereo not given) [DONEPEZIL], for which the Activity entry in data set [4] was “Toxic”.

As to `Nc1nonc1-c1nc2ccccc2n1CC(=O)Nc1ccccc1Cl`, the IC50 at Cholinesterase [2] was 2.73 µM.

At Cholinesterase [2], `COC(=O)c1ccc(NC(=O)Cn2c(-c3nonc3N)nc3ccccc32)cc1` had an IC50 of 5.38 µM. Against the preceding molecule, the IC50 is about 2-fold higher.

`Cc1cccc(NC(=O)Cn2c(-c3nonc3N)nc3ccccc32)c1`: the IC50 against Cholinesterase [2] turned out to be 0.236 µM.

On to `Nc1nonc1-c1nc2ccccc2n1CC(=O)Nc1ccnc2ccccc12`, for which the IC50 against Cholinesterase [1] came out at 0.212 µM; at Cholinesterase [2] it was 0.051 µM.

On Cholinesterase [2], `Nc1nonc1-c1nc2ccccc2n1CC(=O)Nc1ccc2ccccc2c1` registered an IC50 of 352 µM.

Turning to `Nc1nonc1-c1nc2ccccc2n1CC(=O)Nc1cccc(F)c1`, the IC50 at Cholinesterase [2] is 1.04 µM.
